The values that follow come from ChEMBL document CHEMBL4261557, “MAO inhibitory activity of bromo-2-phenylbenzofurans: synthesis, in vitro study, and docking calculations” (Medchemcomm, 2017).

The test system of series [1] is SH-SY5Y. In words: Cytotoxicity against human SH-SY5Y cells assessed as reduction in cell viability at 1 to 10 uM after 24 hrs by MTT assay. The series is classed as cell-based. In short, it runs like this: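 SH-SY5Y neuroblastoma cells seeded at 1.106 mL–1, incubated overnight, then exposed 24 h to compound at 1 or 10 μM in 1% DMSO; 1% DMSO as negative control. MTT (5 mg ml–1 in PBS, 10%) added for 2 h at 37 °C, crystals dissolved in DMSO, absorbance 540 nm; viability = treated/control absorbance × 100. Mean ± S.E.M., ≥5 cultures.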
Background: Tetrazolium dyes change colour on reduction, which living cells bring about.

For series [2], the species on record is Homo sapiens. The series is described as follows: Selectivity index, ratio of IC50 for recombinant human MAO-A expressed in baculovirus infected insect cells to IC50 for recombinant human MAO-B expressed in baculovirus infected insect cells. In short, it runs like this:
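Ratio of IC50 against hMAO-A to IC50 against hMAO-B, both measured by the Amplex Red/p-tyramine fluorimetric assay with recombinant enzymes from insect cells.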

Series [3] deals with T1, Amine oxidase [flavin-containing] A (Homo sapiens, UniProt P21397).
T1 sequence (P21397 whole entry): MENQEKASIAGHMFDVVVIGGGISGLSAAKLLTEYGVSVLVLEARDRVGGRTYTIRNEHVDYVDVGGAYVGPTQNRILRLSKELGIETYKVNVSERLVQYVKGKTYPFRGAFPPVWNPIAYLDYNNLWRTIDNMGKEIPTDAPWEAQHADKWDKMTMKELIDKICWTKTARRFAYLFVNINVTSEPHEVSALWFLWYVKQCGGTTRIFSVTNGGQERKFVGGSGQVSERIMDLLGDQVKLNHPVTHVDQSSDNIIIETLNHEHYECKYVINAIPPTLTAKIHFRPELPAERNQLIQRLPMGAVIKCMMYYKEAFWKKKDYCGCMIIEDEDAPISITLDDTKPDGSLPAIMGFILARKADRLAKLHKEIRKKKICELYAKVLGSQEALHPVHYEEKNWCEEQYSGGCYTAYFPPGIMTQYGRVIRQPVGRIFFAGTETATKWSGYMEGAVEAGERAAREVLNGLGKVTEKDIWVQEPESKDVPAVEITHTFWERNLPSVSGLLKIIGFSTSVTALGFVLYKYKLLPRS
The series is described as follows: Inhibition of recombinant human MAO-A expressed in baculovirus infected insect cells assessed as reduction in H2O2 production using p-tyramine as substrate pretreated for 15 mins followed by substrate addition and measured over 15 mins by Amplex red reagent based fluorimetric assay.

The target of series [4] is T2, Amine oxidase [flavin-containing] B (Homo sapiens, UniProt P27338).
T2 sequence (P27338 whole entry): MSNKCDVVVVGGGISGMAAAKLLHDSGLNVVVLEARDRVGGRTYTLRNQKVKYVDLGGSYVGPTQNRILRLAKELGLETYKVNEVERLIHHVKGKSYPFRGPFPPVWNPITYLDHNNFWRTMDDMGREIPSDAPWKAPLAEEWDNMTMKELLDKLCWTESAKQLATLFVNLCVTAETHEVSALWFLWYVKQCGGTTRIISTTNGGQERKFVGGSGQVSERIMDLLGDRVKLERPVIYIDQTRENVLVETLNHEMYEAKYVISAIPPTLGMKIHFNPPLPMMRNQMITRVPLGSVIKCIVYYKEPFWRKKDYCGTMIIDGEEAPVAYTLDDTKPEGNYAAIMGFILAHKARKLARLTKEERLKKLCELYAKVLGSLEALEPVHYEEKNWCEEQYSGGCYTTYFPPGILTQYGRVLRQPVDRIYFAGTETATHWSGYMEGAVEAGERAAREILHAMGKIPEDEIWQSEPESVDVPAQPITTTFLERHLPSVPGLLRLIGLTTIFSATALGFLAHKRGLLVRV
The series is described as follows: biochemical.

The target of series [5] is T2, Amine oxidase [flavin-containing] B. The series is described as follows: Inhibition of recombinant human MAO-B expressed in baculovirus infected insect cells assessed as reduction in H2O2 production at 100 uM using p-tyramine as substrate pretreated for 15 mins followed by substrate addition and measured over 15 mins by Amplex red reagent based fluorimetric assay relative to control. Conditions: 0.25 h. The gist of the method: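 hMAO-B from baculovirus-infected BTI-TN-5B1-4 insect cells, 7.5 μg protein, matched to 165 pmol p-tyramine/min. Preincubated with inhibitor in 0.05 M phosphate buffer pH 7.4, 15 min at 37 °C. Started with 200 μM Amplex Red, 1 U mL–1 HRP, 1 mM p-tyramine (final). Fluorescence (ex 545/em 590 nm) over 15 min at 37 °C, minus no-enzyme background; percent inhibition at 100 μM.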

Series [6] deals with T1, Amine oxidase [flavin-containing] A. In words: Inhibition of recombinant human MAO-A expressed in baculovirus infected insect cells assessed as reduction in H2O2 production at 100 uM using p-tyramine as substrate pretreated for 15 mins followed by substrate addition and measured over 15 mins by Amplex red reagent based fluorimetric assay relative to control. The note with it: 0.25 h.

Each structure is given as a SMILES string.

As to `Brc1ccccc1-c1cc2ccccc2o1`, the Activity entry in series [1] is “Non-Toxic”. Also, in series [2], the Ratio IC50 turned out to be 7.2. The figures for the IC50 in series [3] and in series [4] were 8.12 µM and 1.13 µM, respectively.

As for `Cc1ccc2oc(-c3ccccc3Br)cc2c1`, the Activity result in series [1] is reported as “Non-Toxic”. For the same compound, the Ratio IC50 in series [2] came to 55. Also, the half-inhibitory concentration (IC50) (as a rule, the concentration that gives 50% inhibition) worked out at 11 µM in series [3] and 0.2 µM in series [4].

For `Cc1ccc2oc(-c3ccc(Br)cc3)cc2c1`, in series [5], the inhibition (in general, how much of the control response was suppressed) at 100 µM worked out at 46.1%. The Activity result in series [1] is recorded as “Non-Toxic”. The half-maximal inhibitory concentration (IC50) in series [3] is over 100 µM; in series [4], 100 µM.

Turning to `Cc1cccc2cc(-c3ccccc3Br)oc12`, in series [1], the Activity entry was “Non-Toxic”. Besides, in series [6], the inhibition at 100 µM was 44.8%. In addition, in series [2], the Ratio IC50 was determined as 11.5. Also, the concentration for half-maximal inhibition (IC50) in series [3] was determined as 100 µM; in series [4] it was 9.68 µM.

Consider `Cc1ccc2oc(-c3cccc(Br)c3)cc2c1`, for which the Activity entry in series [1] is on record as “Non-Toxic”. Besides, the Ratio IC50 in series [2] is over 400. The concentration for half-maximal inhibition (IC50) in series [3] is over 100 µM; in series [4], 0.25 µM.

`Cc1ccc2oc(-c3ccccc3)cc2c1`: the Activity result in series [1] is given as “Non-Toxic”. Moreover, in series [2], the Ratio IC50 was over 114. Moreover, the IC50 in series [3] was over 100 µM; in series [4], 0.88 µM.

On to `Cc1cccc2cc(-c3ccc(Br)cc3)oc12`, for which the Activity entry in series [1] is reported as “Non-Toxic”. Moreover, in series [6], the inhibition at 100 µM worked out at 46.8%. The Ratio IC50 in series [2] amounted to 95.2. Moreover, the concentration for half-maximal inhibition (IC50) in series [3] was determined as 100 µM; in series [4], 0.95 µM.

`c1ccc(-c2cc3ccccc3o2)cc1`: the Activity entry in series [1] is recorded as “Non-Toxic”. Moreover, the IC50 in series [3] and in series [4] was over 100 µM throughout.

Turning to `Cc1cccc2cc(-c3ccccc3)oc12`, the Activity result in series [1] is given as “Non-Toxic”. For the same compound, the inhibition at 100 µM in series [6] came to 53.9%. Besides, the Ratio IC50 in series [2] came out at 9.3. Also, the IC50 in series [3] is 100 µM; in series [4], 10.7 µM.

For the compound `Brc1ccc(-c2cc3ccccc3o2)cc1`, the Activity result in series [1] is given as “Non-Toxic”. In addition, in series [2], the Ratio IC50 is over 294. Besides, the half-maximal inhibitory concentration (IC50) is over 100 µM in series [3] and 0.34 µM in series [4].

As for `Brc1cccc(-c2cc3ccccc3o2)c1`, the Activity entry in series [1] was “Non-Toxic”. The inhibition at 100 µM in series [6] came out at 51%. Besides, the Ratio IC50 in series [2] is 85.5. The IC50 was found to be 100 µM in series [3] and 1.17 µM in series [4].

With `Cc1cccc2cc(-c3cccc(Br)c3)oc12`, the Activity result in series [1] is listed as “Non-Toxic”. The Ratio IC50 in series [2] was over 25.2. Besides, the figures for the IC50 in series [3] and in series [4] were over 100 µM and 3.98 µM, respectively.
